Screening results (PubChem BioAssay)
Most compounds without a hit are left out; they make up all but 2.6% or so of the library.
DENV2 CPE rescue – inhibitors of DENV2 cytopathic effect, primary screen, cell-based, plate reader, single concentration | DENV2-infected cells, cytopathic effect rescue | CPE inhibition, % at 9.99 µM | 350,000 tested, 1.7% active | AID 651640, 2012; in the data active = CPE inhibition above about 20%, passing the limit was not always enough; tested in BHK-21 cells;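 note: 0% = median of neutral control wells and 100% = median of positive control wells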
miR-122 sensor – miR-122 Renilla sensor signal increase in Huh7, primary screen, miR-122 inhibitor project, cell-based, single point, plate reader; Huh7 miR-122 Renilla luciferase sensor, 48 h; neutral wells = 0, positive control = 100; activation (reporter increase), % at 12.5 µM; 340,000 tested, 0.3% active;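 active = mean replicate activation score at least 90 and every replicate individually at or above 90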;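 note: higher luciferase means less miR-122 activity so hits act as miR-122 inhibitors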
F508del corr – F508del CFTR correction, initial screen, CFBE line, single point; CFBE cells, YFP halide quenching; stimulated with forskolin plus potentiator P3; % fluorescence drop versus neutral controls; activity (quench increase), % at 7.58 µM; 350,000 tested, 0.36% active; AID 720511, 2013;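 active = mean added fluorescence quench of at least 8% versus neutral control, with both replicates also reaching 8%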;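 note: cells transiently co-express mutant CFTR-F508del with the halide-sensitive YFP; corrector assay measuring rescue of mutant channel to the surface after 24 h compound exposure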
INS-1E GSIS act – GLuc luminescence reporter in INS-1E cells, primary screen for activators of glucose-dependent secretion of insulin; INS-1E GLuc reporter insulin secretion, 2-3 h; activation, % at 16.6 µM; 370,000 tested, 0.61% active; AID 743287, 2014;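 active = lowest replicate activation of at least 40%, so every replicate reaches that level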;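 note: 0% = median of neutral control wells and 100% = median of IBMX positive control wells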
ERAP1 HTS inh – human ERAP1 aminopeptidase inhibitors, primary screen, biochemical, single point, plate reader | AID 652197, 2013 | recombinant ERAP1, Leu-AMC fluorescence, 60 min | Endoplasmic reticulum aminopeptidase 1 (Homo sapiens), Q9NZ08 | inhibition, % at 10.7 µM | 340,000 tested, 0.15% active;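 active = mean replicate inhibition of at least 30%, or all replicates individually reaching that 30% level; inactive = mean below 30% and not every replicate reaching it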;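 note: 0% = neutral control wells and 100% = L-leucinethiol positive control wells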
E-selectin induc – E-selectin induction in HUVECs, primary screen, imaging, HUVEC, immunofluorescence imaging, single point. P16581. normalized: neutral wells 0, TNF-alpha wells 100. activation, % at 7.58 µM. 260,000 tested, 0.37% active;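 active = mean E-selectin-positive cell signal at least 10% of the positive control, reached in at least 60% of replicates, without over 20% cell loss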
Target sequence (P16581 whole entry, looked up): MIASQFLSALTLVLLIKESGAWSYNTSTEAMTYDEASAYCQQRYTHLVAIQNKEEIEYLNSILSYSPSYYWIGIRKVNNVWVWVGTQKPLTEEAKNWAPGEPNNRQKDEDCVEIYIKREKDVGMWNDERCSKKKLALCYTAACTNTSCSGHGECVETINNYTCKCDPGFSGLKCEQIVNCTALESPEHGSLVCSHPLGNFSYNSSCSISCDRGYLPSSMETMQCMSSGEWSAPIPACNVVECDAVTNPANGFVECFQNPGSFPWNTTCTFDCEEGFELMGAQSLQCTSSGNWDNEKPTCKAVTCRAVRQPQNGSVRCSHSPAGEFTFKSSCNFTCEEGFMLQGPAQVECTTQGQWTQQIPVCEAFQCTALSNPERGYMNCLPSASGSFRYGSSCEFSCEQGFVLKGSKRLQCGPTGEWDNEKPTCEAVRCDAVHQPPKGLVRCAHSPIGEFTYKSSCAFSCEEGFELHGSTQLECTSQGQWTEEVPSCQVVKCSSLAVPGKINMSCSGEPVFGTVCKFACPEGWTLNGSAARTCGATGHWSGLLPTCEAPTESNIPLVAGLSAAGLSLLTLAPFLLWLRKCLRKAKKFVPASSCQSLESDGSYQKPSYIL
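Read-out: % PE-positive cells | Test system: HUVEC | Doses: One compound dose added by pin transfer | Buffer or medium: EGM-2 over gelatin coat | Signal: Immunofluorescence imaging | Benchmarks: TNF-alpha, DMSO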
Starred values were filed as active, the others as inactive; nt = no result given; ! = not confirmed by another sample; [ ] = dose if it differs, or a comment.

SMILES	DENV2 CPE rescue	miR-122 sensor	F508del corr	INS-1E GSIS act	ERAP1 HTS inh	E-selectin induc
CO[C@@H]1CN(C)C(=O)c2cc(NC(=O)Nc3c(C)noc3C)ccc2OC[C@@H](C)N(C)C[C@@H]1C	-6	nt	9.6*	10	8	0
CN1C[C@@H]2[C@@H]3C(=O)N(Cc4ccccc4)C(=O)[C@@H]3[C@](C)(C1=O)N2C(=O)c1ccc(C(C)(C)C)cc1	54*	-4	-4	-20	0	0
CC(C)NC(=O)N(C)C[C@H]1OCCCC[C@@H](C)Oc2ccc(NS(=O)(=O)c3cn(C)cn3)cc2C(=O)N([C@H](C)CO)C[C@H]1C	-2	-6[16.7 µM]	0	5	2	nt
C[C@@H]1CN([C@H](C)CO)C(=O)c2cccc(NS(=O)(=O)c3cccs3)c2O[C@H]1CN(C)Cc1ccc(C(F)(F)F)cc1	5	264*[16.7 µM]	1	-34	2	-2
CC(=O)N[C@H]1CC[C@H](CCNC(=O)C2CCCC2)O[C@H]1CO	-2	17[16.7 µM]	-1	24	-2	0
C/C=C/c1ccc([C@H]2[C@@H](CO)N(C(=O)CC)[C@@H]2CNC(=O)CC)cc1	0	-12[16.7 µM]	2	3	2	0
O=C(N[C@@H]1CC[C@H](CCn2cc(C3(O)CCCC3)nn2)O[C@H]1CO)C1CCOCC1	-3	nt	1	1	-3	0
COc1ccc(CN(C)C[C@H]2Oc3ccc(NC(=O)CCCN(C)C)cc3C(=O)N([C@H](C)CO)C[C@H]2C)cc1	-5	nt	-1	11	2	35*
CC(C)c1cn(CC[C@@H]2CC[C@@H](NC(=O)c3cccc(F)c3)[C@H](CO)O2)nn1	0	-20[16.7 µM]	-1	0	2	0
CCN1CCN(C(=S)Nc2ccsc2C(=O)OC)CC1	-2	-6	-1	0	5	nt
NC(c1csc(Nc2ccc(C(F)(F)F)cn2)n1)C1CCCCC1 (stereo not drawn)	-13	nt	0	533*	3	0
CNC[C@H]1Oc2c(NC(=O)CCC(F)(F)F)cccc2C(=O)N([C@H](C)CO)C[C@@H]1C	nt	nt	nt	2	nt	nt
CCCCOC(=O)c1ccc(-c2ccc(/C=N/NC(=S)NCC)o2)cc1	nt	0	nt	159*	nt	nt
COc1ccc(-c2nc(C(=O)O)cs2)cc1OC	-4	-4	2	71*	2	nt
C[C@H](CO)N1C[C@H](C)[C@@H](CN(C)C(=O)C2CCC2)Oc2ncc(-c3cccc(C#N)c3)cc2C1=O	9	4[16.7 µM]	-1	14	2	1
C[C@@H]1CCCCO[C@H](CN(C)Cc2ccccc2)[C@@H](C)CN([C@H](C)CO)C(=O)c2cc(NS(=O)(=O)c3cccs3)ccc2O1	-6	11[16.7 µM]	0	4	-10	nt
COc1ccccc1NS(=O)(=O)c1cc(C(=O)NCC2CCCO2)ccc1C (stereo not drawn)	1	nt	3	5	1	nt
CO[C@H]1O[C@H](CO)[C@@H](OC(=O)Nc2ccc3c(c2)OCO3)[C@H](OC(=O)Nc2ccccc2)[C@H]1OC(=O)Nc1ccccc1	0	nt	0	nt	1	nt
COc1ccc(CC(=O)OCC(=O)NCCNC(=O)COC(=O)Cc2ccc(OC)cc2)cc1	61*	nt	3	19	0	0
COCC#Cc1ccc([C@H]2[C@H](CO)N3CCCCN(S(=O)(=O)c4ccc(OC)cc4)C[C@@H]23)cc1	62*	8[16.7 µM]	0	6	0	0
C[C@@H]1CN([C@H](C)CO)C(=O)Cc2cc(N(C)C)ccc2O[C@H]1CN(C)Cc1ccc(C(=O)Nc2ccccc2N)cc1	-5	85[16.7 µM]	4	22	0	1
O=C(c1ccccc1)C1CC1c1ccccc1 (stereo not drawn)	9	-3	3	nt	2	0
COc1ccc(CCNC(=O)c2c(C)nn(CC(C)C)c2Cl)cc1OC	95*	nt	1	18	-2	0
CC(=O)N1[C@@H](CO)[C@H](c2ccccc2)[C@@H]1CN(CC(C)C)C(=O)c1ccccn1	27*	42[16.7 µM]	0	8	-1	0
O=C(NCc1cccc(F)c1)[C@@H]1[C@@H](CO)[C@@H]2Cn3c(cccc3=O)[C@H]1N2C(=O)c1cnccn1	82*	4[16.7 µM]	4	11	-4	0
SMILES	DENV2 CPE rescue	miR-122 sensor	F508del corr	INS-1E GSIS act	ERAP1 HTS inh	E-selectin induc
COc1ccc(NC(=O)N(C)C[C@@H]2Oc3ccc(NC(=O)NC(C)C)cc3C(=O)N([C@@H](C)CO)C[C@H]2C)cc1	-1	1[16.7 µM]	1	18	-1	0
CO[C@H]1CN(C)C(=O)c2cc(NC(=O)Nc3ccc(Cl)cc3)ccc2OC[C@H](C)N(C)C[C@@H]1C	50*	nt	0	-16	0	0
C[C@H](CO)N1C[C@H](C)[C@@H](CN(C)C(=O)c2cnccn2)Oc2ncc(-c3cccc(C#N)c3)cc2C1=O	-2	nt	0	-10	nt	0
C[C@@H]1CCCCO[C@H](CN(C)C(=O)Nc2cccc3ccccc23)[C@H](C)CN([C@H](C)CO)C(=O)c2cc(NS(=O)(=O)c3ccc(Cl)cc3)ccc2O1	58*	-16[16.7 µM]	-3	12	-1	nt
O=C(NCCCNC(=O)c1cnccn1)c1ccc(Cl)cc1	-1	0	-2	8	-3	0
COc1ccc(CNC(=O)COC(=O)CN2C(=O)NC3(CCCC3)C2=O)cc1	29*	1	4	-6	0	-1
c1ccc(CCN(Cc2ccccc2)Cc2nc(C3CC3)no2)cc1	3	nt	8.9*	2	1	0
Cc1ccc(S(=O)(=O)c2ccc([N+](=O)[O-])cn2)cc1	-6	-33	-6	45*	-4	0
C[C@@H]1CN([C@H](C)CO)C(=O)c2cc(NC(=O)Nc3cccc4ccccc34)ccc2O[C@@H](C)CCCCO[C@@H]1CN(C)S(=O)(=O)c1cn(C)cn1	-3	-1[16.7 µM]	0	4	0	0
CCC(=O)N[C@H]1CC[C@H](CC(=O)NCc2ccccc2OC)O[C@@H]1CO	-2	nt	-2	10	1	-1
COc1ccc(CC(=O)NCCS(=O)(=O)N2CCN(c3ccccc3OC)CC2)cc1	-4	-10	2	-24	2	0
C/C=C/c1ccc([C@@H]2[C@@H](CO)N(C(=O)NCCC)[C@H]2CN(C)C(=O)CC)cc1	78*	21[16.7 µM]	1	-9	nt	0
CC(=O)N1[C@@H]2Cn3c(ccc(-c4ccc(F)cc4)c3=O)[C@H]1[C@@H](C(=O)N(C)C)[C@@H]2CO	27*	nt	nt	2	-2	0
